Test [1] has as its system Ctenocephalides felis. Put plainly: Insecticidal activity against Ctenocephalides felis by artificial membrane feeding assay. Type of test: functional. The essentials: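 Ex-vivo artificial membrane feeding assay, 20-25 cat fleas per titration level; compounds dissolved or suspended in bovine blood fed to fleas. LD90 taken as the concentration killing >90% of fleas.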

Test [2] is described as follows: Displacement of [35S]nodulisporic amide from Glutamate gated chloride channel alpha subunit/GABA gated chloride channel subunit Rdl in Drosophila melanogaster head membrane. The method, boiled down: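 Competition binding against [35S]nodulisporic amide (10 pM ligand) on Drosophila melanogaster head membranes. Compounds prepared as 20 mM DMSO stocks, tested from 10 µM down to 10 pM (0.1 pM for potent ones) in 0.5 log steps, in triplicate. Each compound assayed at least twice; IC50 reported as geometric mean. Where label recovery increased, the highest concentration without "precipitation" is reported instead.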
For orientation: Displacement assays read how much labelled ligand stays bound in the presence of the test substance.

Where only a bound is given, the exact number is not on record here.

As usually defined, the IC50 is the concentration needed to halve the response being measured. Low values mean greater potency in that assay, high ones weaker potency in that assay. In test [1], `C=C(C)[C@H]1Cc2c3c(cc4c5c(n1c24)[C@@]1(C)[C@@H](CC[C@H]2[C@](C)(/C=C/C=C(\C)C(=O)OC)[C@@H](O)CC[C@@]21C)C5)C1=CC(C)(C)OC(C)(C)[C@H]1[C@@H]3O` yielded an LD90 of 147.1 µM. Also, in test [2], the IC50 came out at 0.0026 µM.
As for `CC(C)=CCc1c2c(cc3c4c([nH]c13)[C@@]1(C)[C@@H](CC[C@@H]3[C@]1(C)CC[C@]1(O)O[C@H]([C@H](O)[C@H](C)C(=O)O)C[C@@]31C)C4)C1=CC(C)(C)OC(C)(C)[C@H]1[C@@H]2O` [NODULISPORIC ACID C2], the LD90 in test [1] is more than 142.5 µM. For the same compound, the 50% inhibitory concentration (IC50) in test [2] came out at 0.0715 µM.
As to `C[C@H](C(=O)O)[C@@H](O)[C@@H]1C[C@@]2(C)[C@@H]3CC[C@H]4Cc5c([nH]c6cc7c(cc56)C5=CC(C)(C)OC(C)(C)[C@H]5C7)[C@]4(C)[C@@]3(C)CC[C@]2(O)O1` [NODULISPORIC ACID D2], in test [2], the IC50 came out at 0.0221 µM.
In test [2], `C/C(=C\C=C\[C@]1(C)C(=O)CC[C@@]2(C)[C@H]1CC[C@H]1Cc3c([nH]c4cc5c(cc34)C3=CC(C)(C)OC(C)(C)[C@H]3C5)[C@@]12C)C(=O)O` [NODULISPORIC ACID D3] gave an IC50 of more than 1 µM.
The compound `C=C(C)[C@H]1C(=O)c2c3c(cc4c5c(n1c24)[C@@]1(C)C(CC[C@H]2[C@](C)(/C=C/C=C(\C)C(=O)O)[C@@H](O)CC[C@@]21C)C5)C1=CC(C)(C)OC(C)(C)C1[C@@H]3O` (stereo not given in full) [NOD ACID A] came in with an LD90 in test [1] of 1.5 µM. In test [2], this compound gave an IC50 of 0.00027 µM.
With `C=C(C)[C@H]1C(=O)c2c3c(cc4c5c(n1c24)[C@@]1(C)[C@@H](CC[C@H]2[C@](C)(CC/C=C(\C)C(=O)O)[C@@H](O)CC[C@@]21C)C5)C1=CC(C)(C)OC(C)(C)[C@H]1[C@@H]3O` [NODULISPORIC ACID A4], the LD90 in test [1] was determined as 14.7 µM. The compound further returned an IC50 in test [2] of 0.0024 µM.
Taken in the same sequence, the figures for `C=C(C)[C@H]1C(=O)c2c3c(cc4c5c(n1c24)[C@@]1(C)[C@@H](CC[C@H]2[C@](C)(/C=C/C=C(\C)C(=O)OC)[C@@H](O)CC[C@@]21C)C5)C1=CC(C)(C)OC(C)(C)[C@H]1[C@@H]3O` were 14.4 µM and 0.00043 µM.
`CC(C)=CCc1cc2[nH]c3c(c2cc1CC=C(C)C)C[C@@H]1CC[C@H]2[C@](C)(CC/C=C(\C)C(=O)O)[C@@H](O)CC[C@]2(C)[C@@]31C`: in test [2], the IC50 came out at 2.14 µM.
Compound `C/C(=C\C=C\[C@]1(C)[C@@H](O)CC[C@@]2(C)[C@H]1CC[C@H]1Cc3c([nH]c4cc5c(cc34)C3=CC(C)(C)OC(C)(C)[C@H]3C5)[C@@]12C)C(=O)O` [NODULISPORIC ACID] registered an LD90 in test [1] of 92.6 µM. This compound registered an IC50 in test [2] of more than 1 µM.
Compound `COC(=O)/C(C)=C/CC[C@]1(C)[C@@H](O)CC[C@@]2(C)[C@H]1CC[C@H]1Cc3c([nH]c4cc(CC=C(C)C)c(CC=C(C)C)cc34)[C@@]12C` had an IC50 in test [2] of more than 0.1 µM.
Turning to `C=C(C)[C@H]1C(=O)c2c3c(cc4c5c(n1c24)[C@@]1(C)[C@@H](CC[C@@H]2[C@]1(C)CC[C@]1(O)O[C@H](/C=C(\C)C(=O)O)C[C@@]21C)C5)C1=CC(C)(C)OC(C)(C)[C@H]1[C@@H]3O` [NODULISPORIC ACID A1], in test [1], the LD90 came out at 7.3 µM. Also, the half-inhibitory concentration (IC50) in test [2] stood at 0.0105 µM.
The corresponding values for `CC(C)=CCc1c2c(cc3c4c([nH]c13)[C@@]1(C)[C@@H](CC[C@@H]3[C@]1(C)CC[C@]1(O)O[C@H](/C=C(\C)C(=O)O)C[C@@]31C)C4)C1=CC(C)(C)OC(C)(C)[C@H]1[C@@H]2O` [NODULISPORIC ACID C1] are more than 146.2 µM and 0.0523 µM.
Taken in the same sequence, the figures for `C=C(C)[C@H]1C(=O)c2c3c(cc4c5c(n1c24)[C@@]1(C)[C@@H](CC[C@H]2[C@](C)(CC/C=C(\C)C(=O)O)[C@@H](O)CC[C@@]21C)C5)C1=CC(C)(C)OC(C)(C)C1=C3` were more than 15.1 µM and 0.023 µM.
`C/C(=C\[C@@H]1C[C@@]2(C)[C@@H]3CC[C@H]4Cc5c([nH]c6cc7c(cc56)C5=CC(C)(C)OC(C)(C)[C@H]5C7)[C@]4(C)[C@@]3(C)CC[C@]2(O)O1)C(=O)O` [NODULISPORIC ACID D1] gave a concentration for half-maximal inhibition (IC50) in test [2] of more than 10 µM.
The same measure, in the same setting: in the case of `COC(=O)[C@@H](C)[C@@H](O)[C@@H]1C[C@@]2(C)[C@@H]3CC[C@H]4Cc5c([nH]c6cc7c(cc56)C5=CC(C)(C)OC(C)(C)[C@H]5C7)[C@]4(C)[C@@]3(C)CC[C@]2(O)O1` [NODULISPORIC ACID D2 METHYL ESTER] it was more than 10 µM.
Take `C=C(C)[C@H]1Cc2c3c(cc4c5c(n1c24)[C@@]1(C)[C@@H](CC[C@@H]2[C@]1(C)CC[C@]1(O)O[C@H](/C=C(\C)C(=O)O)C[C@@]21C)C5)C1=CC(C)(C)OC(C)(C)[C@H]1[C@@H]3O` [NODULISPORIC ACID B1]: the LD90 in test [1] was more than 147.7 µM. For the same compound, the IC50 in test [2] was determined as 0.121 µM.
Taken in the same sequence, the figures for `C=C(C)[C@H]1C(=O)c2c3c(cc4c5c(n1c24)[C@@]1(C)[C@@H](CC[C@@H]2[C@]1(C)CC[C@]1(O)O[C@H]([C@H](O)[C@H](C)C(=O)O)C[C@@]21C)C5)C1=CC(C)(C)OC(C)(C)[C@H]1[C@@H]3O` [NODULISPORIC ACID A12] were 14 µM and 0.07 µM.
`COC(=O)/C(C)=C/C=C/[C@]1(C)[C@@H](O)CC[C@@]2(C)[C@H]1CC[C@H]1Cc3c([nH]c4cc5c(cc34)C3=CC(C)(C)OC(C)(C)[C@H]3C5)[C@@]12C` [NODULISPORIC ACID D METHYL ESTER]: the IC50 in test [2] is more than 0.1 µM.
With `COC(=O)/C(C)=C/[C@@H]1C[C@@]2(C)[C@@H]3CC[C@H]4Cc5c([nH]c6cc7c(cc56)C5=CC(C)(C)OC(C)(C)[C@H]5C7)[C@]4(C)[C@@]3(C)CC[C@]2(O)O1` [NODULISPORIC ACID D1 METHYL ESTER], in test [2], the IC50 was more than 0.1 µM.
As for `C/C(=C\CC[C@]1(C)[C@@H](O)CC[C@@]2(C)[C@H]1CC[C@H]1Cc3c([nH]c4ccccc34)[C@@]12C)C(=O)O` [NODULISPORIC ACID F], the LD90 in test [1] was 45.9 µM. In test [2], this compound yielded an IC50 of more than 10 µM.
In test [1], `CC(C)=CCc1c2c(cc3c4c([nH]c13)[C@@]1(C)[C@@H](CC[C@H]3[C@](C)(CC/C=C(\C)C(=O)O)[C@@H](O)CC[C@@]31C)C4)C1=CC(C)(C)OC(C)(C)C1=C2` had an LD90 of 15.3 µM. For the same compound, the IC50 in test [2] is more than 0.1 µM.
Taken in the same sequence, the figures for `CC(C)=CCc1c2c(cc3c4c([nH]c13)[C@@]1(C)[C@@H](CC[C@H]3[C@](C)(/C=C/C=C(\C)C(=O)O)[C@@H](O)CC[C@@]31C)C4)C1=CC(C)(C)OC(C)(C)[C@H]1[C@@H]2O` [NODULISPORIC ACID C] were 15 µM and 0.0052 µM.
The corresponding values for `C=C(C)[C@H]1Cc2c3c(cc4c5c(n1c24)[C@@]1(C)[C@@H](CC[C@@H]2[C@]1(C)CC[C@]1(O)O[C@H]([C@H](O)[C@H](C)C(=O)O)C[C@@]21C)C5)C1=CC(C)(C)OC(C)(C)[C@H]1[C@@H]3O` [NODULISPORIC ACID B2] are more than 142.9 µM and 0.101 µM.
The corresponding values for `C=C(C)[C@H]1Cc2c3c(cc4c5c(n1c24)[C@@]1(C)[C@@H](CC[C@H]2[C@](C)(/C=C/C=C(\C)C(=O)O)[C@@H](O)CC[C@@]21C)C5)C1=CC(C)(C)OC(C)(C)[C@H]1[C@@H]3O` [NODULISPORIC ACIDS B] are 150 µM and 0.0174 µM.

Source of the values: ChEMBL document CHEMBL1148893, “Nodulisporic acids D-F: structure, biological activities, and biogenetic relationships” (J Nat Prod, 2004).
